Assay results pooled from the literature.
Each line is one published result; the experiments were not run side by side.
Antigen peptide transporter 1/Antigen peptide transporter 2: Antigen peptide transporter 1/Antigen peptide transporter 2 (Homo sapiens, UniProt Q03518+Q03519)
Cnr1: Cannabinoid receptor 1 (Cnr1, Rattus norvegicus, UniProt P20272)
CP: CP (Tobacco mosaic virus, UniProt P69687)

The Kd of `O=C(/C=C/c1cccc(S(=O)(=O)Nc2ccccc2)c1)NO` is reported as 520 nM (Protein deacetylase HDAC6 (HDAC6, Homo sapiens, UniProt Q9UBN7); cell-free assay).
For `C[C@H](N)C(=O)N[C@@H](CCCNC(=N)N)C(=O)N[C@@H](C)C(=O)N[C@@H](C)C(=O)N[C@@H](C)C(=O)N[C@@H](C)C(=O)N[C@@H](C)C(=O)N[C@@H](C)C(=O)N[C@@H](CCCCN)C(=O)O`, the IC50 was 7000 nM (Antigen peptide transporter 1/Antigen peptide transporter 2; ligand displacement).
With `COc1ccc2cccc(C(CO)CNC(=O)CF)c2c1` (stereo not shown) the EC50 was 2.69 nM (Melatonin receptor type 1B (MTNR1B, Homo sapiens, UniProt P49286); β-arrestin recruitment, agonist).
The Ki of `C/C(N)=N\C(=N/S(=O)(=O)c1ccc(C(F)(F)F)cc1)N1C[C@H](c2ccccc2)C(c2ccc(Cl)cc2)=N1` is reported as 8 nM (Cnr1; ligand displacement, radioligand; cell membranes).
`NC(=O)c1ncn([C@@H]2O[C@H](CO)[C@@H](O)[C@H]2O)n1` has a Kd of 120000 nM (CP; binding, MST).
For `COc1c(-c2ccccc2)oc2c(ccc3occc32)c1=O`, the IC50 was > 100000 nM (Cyclin-dependent kinase 7, with cyclin H (CDK7, Homo sapiens, UniProt P50613); enzyme activity, inhibitor, ADP detection).
`CNCC(=O)N[C@@H](CO)C(=O)N[C@H]1[C@H](O)[C@@H](O)[C@H](n2ccc(N)nc2=O)O[C@@H]1C(N)=O` has a Kd of 9200 nM (CP; binding, MST).
For `CC[C@H](C)[C@H](NC(=O)[C@H](CCCNC(=N)N)NC(=O)[C@H](C)N)C(=O)N[C@@H](CC(=O)O)C(=O)N[C@@H](CCCCN)C(=O)N1CCC[C@H]1C(=O)N[C@H](C(=O)N[C@@H](CC(C)C)C(=O)N[C@@H](C)C(=O)O)[C@@H](C)CC`, the IC50 was 500 nM (Antigen peptide transporter 1/Antigen peptide transporter 2; ligand displacement).
`CCCCCn1c2ccccc2c2cc(C(=O)NCC3CCN(CC(=O)NC(C)(C)C)CC3)ccc21` has a Ki of > 5000 nM (Cnr1; ligand displacement, radioligand).
`C[C@H](NC(=O)[C@H](CCC(=O)O)NC(=O)[C@@H](NC(=O)[C@H](CO)NC(=O)[C@H](CCCCN)NC(=O)[C@H](CCC(N)=O)NC(=O)[C@H](Cc1ccc(O)cc1)NC(=O)[C@H](CCCNC(=N)N)NC(=O)[C@@H](N)CCCNC(=N)N)[C@@H](C)O)C(=O)O` has an IC50 of 700 nM (Antigen peptide transporter 1/Antigen peptide transporter 2; ligand displacement).
With `CC[C@H](C)[C@H](NC(=O)[C@H](CC(C)C)NC(=O)[C@@H](N)CO)C(=O)NCC(=O)N[C@@H](CCCCN)C(=O)N[C@H](C(N)=O)C(C)C` the EC50 was 28200 nM (Proteinase-activated receptor 2 (F2RL1, Homo sapiens, UniProt P55085); calcium signal, agonist).
For `CC(C)C[C@H](NC(=O)[C@H](CCC(=O)O)NC(=O)[C@@H](NC(=O)[C@H](CO)NC(=O)[C@H](CCCCN)NC(=O)[C@H](CCC(N)=O)NC(=O)[C@H](Cc1ccc(O)cc1)NC(=O)[C@H](CCCNC(=N)N)NC(=O)[C@H](CCCNC(=N)N)NC(=O)[C@H](C)N)[C@@H](C)O)C(=O)N[C@@H](C)C(=O)O`, the IC50 was 2600 nM (Antigen peptide transporter 1/Antigen peptide transporter 2; ligand displacement).
`CCCCCn1c2ccccc2c2cc(CN3CCCCC3)ccc21` has a Ki of ~100 nM (Cnr1; ligand displacement, radioligand; cell membranes).
